Results published in ChEMBL document CHEMBL1123577, “Synthesis and structure-activity relationships of a series of aminopyridazine derivatives of gamma-aminobutyric acid acting as selective GABA-A antagonists” (J Med Chem, 1987).

Target: 4-aminobutyrate aminotransferase, mitochondrial (Homo sapiens, UniProt P80404)
Assay: Compound was tested for inhibition of Gamma-amino-N-butyrate transaminase

Chain of 4-aminobutyrate aminotransferase, mitochondrial (P80404 whole entry): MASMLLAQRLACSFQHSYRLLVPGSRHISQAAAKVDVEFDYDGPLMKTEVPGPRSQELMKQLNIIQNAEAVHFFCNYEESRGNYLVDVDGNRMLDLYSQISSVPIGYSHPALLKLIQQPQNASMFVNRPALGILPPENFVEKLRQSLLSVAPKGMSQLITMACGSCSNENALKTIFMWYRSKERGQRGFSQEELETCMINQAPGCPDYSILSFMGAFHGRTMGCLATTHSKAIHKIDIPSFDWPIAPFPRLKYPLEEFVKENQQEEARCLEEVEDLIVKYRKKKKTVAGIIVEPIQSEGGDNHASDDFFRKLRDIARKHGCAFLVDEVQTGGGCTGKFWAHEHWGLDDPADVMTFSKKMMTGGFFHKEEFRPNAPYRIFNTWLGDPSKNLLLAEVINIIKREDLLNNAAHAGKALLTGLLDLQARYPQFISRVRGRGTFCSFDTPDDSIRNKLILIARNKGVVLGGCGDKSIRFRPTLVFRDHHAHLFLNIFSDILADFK

Ki [µM]	Structure (SMILES)
91	O=C(O)CNC(=S)Nc1ccccc1

Target: GABA-A receptor; anion channel
Assay: Binding affinity, determined by its ability to displace the [3H]GABA from Gamma-aminobutyric acid A (GABA-A) receptor site of rat brain membranes
Design: species or system Membrane

Ki [µM]	Structure (SMILES)
0.58	Nc1ccc(-c2cccs2)n[n+]1CCCC(=O)O
3.74	Nc1ccc(C2CCCCC2)n[n+]1CCCC(=O)O
10.6	Cc1n[n+](CCCC(=O)O)c(N)cc1-c1ccccc1
31.9	Cc1ccn[n+](CCCC(=O)O)c1N
91	N#CCCC[n+]1nc(-c2ccccc2)ccc1N
9	Cc1cc(-c2ccccc2)n[n+](C(C)CCC(=O)O)c1N (configuration not stated)
7	Cc1cc(-c2ccccc2)n[n+](CCC(C)C(=O)O)c1N (configuration not stated)
0.55	Cc1ccc(-c2cc(C)c(N)[n+](CCCC(=O)O)n2)cc1
91	N#CCCC[n+]1nc(-c2ccccc2)cc(-c2ccccc2)c1N
10.4	Cc1cc(N)[n+](CCCC(=O)O)nc1-c1ccccc1
0.31	COc1ccc(-c2cc(C)c(N)[n+](CCCC(=O)O)n2)cc1
1.22	NC1C=CC(c2ccccc2)=NN1CCCC(=O)O (configuration not stated)
1.37	Nc1ccc(-c2ccccc2Cl)n[n+]1CCCC(=O)O
22.3	CC(C)Cc1ccc(N)[n+](CCCC(=O)O)n1
7	Cc1cc(-c2ccccc2)n[n+](CCC(=O)O)c1N
20	Cc1cc(-c2ccccc2)n[n+](CCCC#N)c1N
12.7	Cc1cc(-c2ccccc2)n[n+](CCCCCC(=O)O)c1N
> 100	CCOC(=O)CCC[n+]1nc(-c2ccccc2)cc(C)c1N
0.43	Cc1cc(-c2ccc(O)cc2)n[n+](CCCC(=O)O)c1N
10	Cc1cc(-c2ccccc2)n[n+](CCCCC(=O)O)c1N
2.37	Nc1ccc(-c2ccsc2)n[n+]1CCCC(=O)O

Ki [µM]	Structure (SMILES)
> 100	CCCN(CCC)CCCC(=O)O
> 100	O=C(O)CCCC1CCNC1 (configuration not stated)
100	NC1C(c2ccccc2)=CC(c2ccccc2)=NN1CCCC(=O)O (configuration not stated)
22.8	Cc1cc(-c2ccc([N+](=O)[O-])cc2)n[n+](CCCC(=O)O)c1N
50	Oc1onc2c1CCNCC2
91	Cc1cc(-c2ccccc2)n[n+](CCCC(N)=O)c1N
100	NC(=O)NCCCC(=O)O
2.64	Cc1cc(-c2cccc3ccccc23)n[n+](CCCC(=O)O)c1N
1.27	Nc1ccc(-c2ccc(F)cc2)n[n+]1CCCC(=O)O
0.28	Nc1ccc(-c2ccc(Cl)cc2)n[n+]1CCCC(=O)O
0.45	Cc1cc(-c2cccc(Cl)c2)n[n+](CCCC(=O)O)c1N
2.14	Cc1cc(-c2ccccc2Cl)n[n+](CCCC(=O)O)c1N
91.2	Nc1ccc(Cl)n[n+]1CCCC(=O)O
0.56	Nc1ccc(-c2ccc(Cl)cc2Cl)n[n+]1CCCC(=O)O
> 100	Cc1cc(-c2ccccc2)nn(CCCC(=O)O)c1=O
100	CC(C)(C)C(=O)ONCCCC(=O)O
1.37	Nc1ccc(-c2ccc([N+](=O)[O-])cc2)n[n+]1CCCC(=O)O
0.047	CC12CC(=O)C3C(CCC4CC(O)CCC43C)C1CC(=N)N2 (configuration not stated)
100	Nc1cc(-c2ccccc2)cn[n+]1CCCC(=O)O
62	Cc1cc(-c2ccccc2)n[n+](CC(=O)O)c1N
2.3	Cc1cc(-c2ccccc2)n[n+](CCCC(=O)O)c1N [FAMIRAPRINIUM CHLORIDE]

Structure (SMILES)	Ki [µM]
C[N+]1(C)CCc2cc3c(cc2[C@H]1[C@@H]1OC(=O)c2c1ccc1c2OCO1)OCO3	38

Target: GABA-A receptor; anion channel
Assay: Inhibition of [3H]GABA binding to Gamma-aminobutyric acid A (GABA-A) receptor of rat brain membranes
Assay type: cell membranes, Membrane
Summary of the method: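 Triton-treated whole-brain membranes from male Wistar rats (180–220 g), labelled with [3H]GABA at 2.9 nM. Compounds were first screened at 100 μM. Those inhibiting binding by more than 50% were run as dose-inhibition curves of four to eight concentrations in triplicate incubations, and IC50 was derived by log-probit analysis.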

IC50 [µM]	Structure (SMILES)
29	N=C(N)SCCC(=O)O
68	Nc1nc(CCC(=O)O)cs1
18	N/C(S)=N\CC(=O)O
290	O=C(O)CCc1c[nH]cn1
2.1	N=C(N)NCC(=O)O [GUANIDINO ACETATE]
1.8	N=C(N)NCCC(=O)O [OMPENACLID]

Structure (SMILES)	IC50 [µM]
O=C(O)Cc1c[nH]cn1 [IMIDAZOLE ACETIC ACID]	0.9

Target: not listed separately
Assay: Inhibitory activity against sodium-dependent synaptosome uptake was determined
Assay type: functional, tissue-based, Brain

Ki [µM]	Structure (SMILES)
8	[N-]=[N+]=Nc1ccc(/C(N)=N/CCCC(=O)O)cc1
